Among the data in ChEMBL document CHEMBL4145534, “Computer-aided insights into receptor-ligand interaction for novel 5-arylhydantoin derivatives as serotonin 5-HT7 receptor agents with antidepressant activity” (Eur J Med Chem, 2018) are Activity and Ratio Ki values, retold here.

In one data set the test system is Mus musculus. Kind of data set: Effect on spontaneous locomotor activity in Swiss albino mouse at 10 mg/kg, ip administered 60 mins prior to test and measured for 3 to 6 mins. The data set is classed as ADME, organism-based. The note with it: in vivo. The gist of the method:
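Male Swiss Albino mice given compound or vehicle (1% Tween 80, 10 ml/kg) i.p. 60 min before test. Each mouse placed alone in a cage for 30 min habituation. Ambulation (photobeam channel crossings) then recorded over a 3–6 min session. Means ± SEM.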

The species named for another data set is Homo sapiens. As to the kind of experiment: Selectivity ratio of Ki for human D2L receptor expressed in HEK293 cell membranes to Ki for human 5HT7BR expressed in HEK293 cell membranes. The data set is classed as cell-based. The gist of the method: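 Membranes from HEK293 cells stably expressing human 5-HT1A, 5-HT7b or D2L receptors. Buffers all 50 mM Tris HCl with 4 mM MgCl2 and 0.1% ascorbate. 5-HT1A: 0.1 mM EDTA, 10 µM pargyline, 2.5 nM [3H]-8-OH-DPAT, room temperature. 5-HT7b: 10 µM pargyline, 0.8 nM [3H]-5-CT, 37°C. D2L: EDTA, NaCl, KCl, CaCl2, 2.5 nM [3H]-raclopride, 37°C. Incubation 1 h; nonspecific binding 10 µM 5-HT (haloperidol for D2L). Seven concentrations (10^-10–10^-4 M) in triplicate; filtration; Ki by Cheng-Prusoff; at least two experiments.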

For `COc1ccccc1N1CCN(CC(O)CN2C(=O)NC(C)(c3ccc(Br)cc3)C2=O)CC1.Cl` (racemic), the Activity entry with Mus musculus was “Non-Toxic”.
As for `CC1(c2ccc(Cl)cc2)NC(=O)N(CC(O)CN2CCN(c3ccccc3C#N)CC2)C1=O.Cl` (racemic), the Ratio Ki in the data set filed under Homo sapiens was 140 to 190.
